# Measured values reported in ChEMBL document CHEMBL3739289, “Discovery, synthesis and structure-activity analysis of symmetrical 2,7-disubstituted fluorenones as urea transporter inhibitors” (Medchemcomm, 2015).
# Active and inactive are the calls of the source. The rule behind the calls is not given here.
# What was measured:
# Urea transporter 1 = target: T1, Urea transporter 1 (Rattus norvegicus, UniProt P97689); assay: Inhibition of UT-B in rat whole blood after 15 mins by RBC lysis assay; format: tissue-based
# T1 sequence (P97689 whole entry): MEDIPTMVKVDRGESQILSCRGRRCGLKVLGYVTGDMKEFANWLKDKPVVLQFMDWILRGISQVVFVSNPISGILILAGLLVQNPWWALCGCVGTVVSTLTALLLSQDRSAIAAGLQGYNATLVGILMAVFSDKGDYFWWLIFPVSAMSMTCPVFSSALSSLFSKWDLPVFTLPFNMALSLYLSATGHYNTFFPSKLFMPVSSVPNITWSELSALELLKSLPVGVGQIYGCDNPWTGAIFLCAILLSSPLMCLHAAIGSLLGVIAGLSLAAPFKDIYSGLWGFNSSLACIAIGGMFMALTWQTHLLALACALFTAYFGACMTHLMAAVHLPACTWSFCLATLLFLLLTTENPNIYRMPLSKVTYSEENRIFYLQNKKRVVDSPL
# Outline: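 Whole rat blood diluted to ~1.5% hematocrit in PBS with 1.25 M acetamide. Erythrocytes exposed to compound for 15 min, then rapidly mixed with PBS. Lysis read as absorbance at 710 nm; % inhibition calculated relative to negative and positive controls.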
# Urea transporter 2 = target: T2, Urea transporter 2 (Rattus norvegicus, UniProt Q62668); assay: Inhibition of rat UT-A1 expressed in MDCK-UT-A1-AQP1-YFP cells after 15 mins by fluorescence assay; format: cell-based
# T2 sequence (Q62668 whole entry): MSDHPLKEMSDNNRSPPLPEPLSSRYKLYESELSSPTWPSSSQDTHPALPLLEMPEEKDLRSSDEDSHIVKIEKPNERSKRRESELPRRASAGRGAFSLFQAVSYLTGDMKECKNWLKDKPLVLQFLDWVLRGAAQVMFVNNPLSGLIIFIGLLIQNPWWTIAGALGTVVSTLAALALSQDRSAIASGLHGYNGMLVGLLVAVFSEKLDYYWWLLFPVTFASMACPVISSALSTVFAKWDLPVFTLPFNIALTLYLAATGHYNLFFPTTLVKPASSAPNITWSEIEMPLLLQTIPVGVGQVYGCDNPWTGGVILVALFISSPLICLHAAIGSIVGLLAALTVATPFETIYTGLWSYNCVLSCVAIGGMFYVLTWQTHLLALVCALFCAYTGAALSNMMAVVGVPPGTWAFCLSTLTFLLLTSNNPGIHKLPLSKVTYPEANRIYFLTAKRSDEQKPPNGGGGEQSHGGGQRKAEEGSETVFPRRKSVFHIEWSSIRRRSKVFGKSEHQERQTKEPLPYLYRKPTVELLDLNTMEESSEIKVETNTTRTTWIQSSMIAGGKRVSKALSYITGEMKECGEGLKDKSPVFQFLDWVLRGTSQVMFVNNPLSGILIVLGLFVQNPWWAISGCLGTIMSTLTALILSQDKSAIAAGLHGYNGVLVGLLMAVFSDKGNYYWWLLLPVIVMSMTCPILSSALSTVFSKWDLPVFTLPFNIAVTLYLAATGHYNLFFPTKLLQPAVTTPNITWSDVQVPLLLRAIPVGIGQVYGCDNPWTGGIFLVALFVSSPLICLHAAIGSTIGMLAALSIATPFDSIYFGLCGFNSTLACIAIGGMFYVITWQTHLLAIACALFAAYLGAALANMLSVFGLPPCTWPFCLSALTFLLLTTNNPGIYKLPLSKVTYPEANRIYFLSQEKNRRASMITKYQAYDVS
# [1] = Drug level in 1M NaOH treated with compound-18 assessed as compound formation; format: physicochemical
# [2] = Drug metabolism in rat liver microsomes assessed as cytochrome P450 monooxygenase-mediated oxidation by LC/MS analysis; format: ADME
# Outline: (§1)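 Compounds incubated with rat liver microsomes plus NADPH for up to 60 min. Parent loss and metabolite appearance followed by LC/MS.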
# [3] = Metabolic stability in rat liver microsomes assessed as compound remaining after 15 mins by RP-HPLC analysis in presence of NADPH; format: ADME; conditions: read-out: Stability; outline: as §1
# [4] = target: T3, Urea transporter 2 (Rattus norvegicus) (UniProt Q62668); assay: Reversible inhibition of rat UT-A1 expressed in MDCK-UT-A1-AQP1-YFP cells at IC50 measured 15 mins post compound washout by fluorescence assay; format: cell-based
# T3 sequence (whole entry): T2 sequence (Q62668 whole entry)
# [5] = target: T3, Urea transporter 2 (Rattus norvegicus); assay: Non competitive inhibition of rat UT-A1 expressed in MDCK-UT-A1-AQP1-YFP cells at IC50 after 15 mins by fluorescence assay in presence of urea; format: cell-based
# [6] = target: T3, Urea transporter 2 (Rattus norvegicus); assay: Inhibition of rat UT-A1 expressed in MDCK-UT-A1-AQP1-YFP cells after 40 secs by fluorescence assay; format: cell-based
# Liver microsome = assay: Drug metabolism in rat liver microsomes assessed as [M+ H-16] formation by LC/MS analysis; format: ADME; conditions: TDE = time-dependent effect
# Outline: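 Rat liver microsomes incubated with compound in presence of NADPH; disappearance of parent and appearance of metabolite followed by LC/MS over 60 min.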
Structure (SMILES),IC50 (Urea transporter 1) [µM],IC50 (Urea transporter 2) [µM],also measured
O=C(COCc1ccccc1)Nc1ccc2c(c1)C(=O)c1cc(NC(=O)COCc3ccccc3)ccc1-2,> 50,> 50,
O=C1c2cc([N+](=O)[O-])ccc2-c2ccc([N+](=O)[O-])cc21,> 50,> 50,
Nc1cccc(C(=O)c2cccc(N)c2)c1,> 50,> 50,
CC(=O)/N=C1\C=CC2=c3ccc(NC(C)=O)cc3=CC2=C1,,,Drug metabolism [1]: metabolite_detected
CC(=O)Nc1cccc(C(=O)c2cccc(NC(C)=O)c2)c1,20,18,Drug metabolism [2]: metabolite_notdetected; remaining at 0.25 h [3]: > 80%
CC(C)C(=O)Nc1ccc2c(c1)C(=O)c1cc(NC(=O)C(C)C)ccc1-2,50,18,
CS(=O)(=O)Nc1ccc2c(c1)C(=O)c1cc(NS(C)(=O)=O)ccc1-2,2.5,1.5,
CC(=O)Nc1ccc2c(c1)S(=O)(=O)c1cc(NC(C)=O)ccc1-2,2,15,Drug metabolism [2]: metabolite_notdetected; remaining at 0.25 h [3]: > 80%
[N-]=[N+]=NCC(=O)Nc1ccc2c(c1)C(=O)c1cc(NC(=O)CN=[N+]=[N-])ccc1-2,30,20,
Nc1ccc2c(c1)C(=O)c1cc(N)ccc1-2,> 50,> 50,
CCC(=O)Nc1ccc2c(c1)C(=O)c1cc(NC(=O)CC)ccc1-2,5,15,
O=C(O)/C=C\C(=O)Nc1ccc2c(c1)C(=O)c1cc(NC(=O)/C=C\C(=O)O)ccc1-2,> 50,30,
O=C1c2cc(NC(=O)C(F)(F)F)ccc2-c2ccc(NC(=O)C(F)(F)F)cc21,7.5,10,
CCCC(=O)Nc1ccc2c(c1)C(=O)c1cc(NC(=O)CCC)ccc1-2,> 50,> 50,
CC(=O)Nc1ccc2c(c1)C(O)c1cc(NC(C)=O)ccc1-2,20,> 50,
NC(=O)Nc1ccc2c(c1)C(=O)c1cc(NC(N)=O)ccc1-2,1.2,2,
CC(=O)Nc1ccc2c(c1)C(=NO)c1cc(NC(C)=O)ccc1-2,25,12,Drug metabolism [2]: metabolite_notdetected; remaining at 0.25 h [3]: > 80%
CC(=O)Nc1ccc2c(c1)C(=O)c1cc(NC(C)=O)ccc1-2,1.5,1,inhibition [4]: Active; inhibition [5]: Active; inhibition [6]: Active; Drug metabolism [2]: metabolite_notdetected; Drug metabolism (Liver microsome): tde; remaining at 0.25 h [3]: 60%
O=C(COCc1ccccc1)Nc1cccc(C(=O)c2cccc(NC(=O)COCc3ccccc3)c2)c1,> 50,> 50,
O=C(CBr)Nc1ccc2c(c1)C(=O)c1cc(NC(=O)CBr)ccc1-2,10,30,
COCCOCC(=O)Nc1ccc2c(c1)C(=O)c1cc(NC(=O)COCCOC)ccc1-2,50,> 50,
O=C(CO)Nc1ccc2c(c1)C(=O)c1cc(NC(=O)CO)ccc1-2,25,20,
O=C1c2cc(N3CCCS3(=O)=O)ccc2-c2ccc(N3CCCS3(=O)=O)cc21,> 50,> 50,
CS(=O)(=O)Nc1cccc(C(=O)c2cccc(NS(C)(=O)=O)c2)c1,30,> 50,
